pEC50, pIC50: −log10 of the molar value.
Columns and labels:
HeLa [1] = test: Cell cycle arrest in TNF-alpha-stimulated human HeLa cells transfected with NFkappaB-Luc assessed as accumulation at G2/G1 phase at 0.5 uM after 8 hrs by propidium iodide-based flow cytometry; assay type: functional
Summary of the method: (§1)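 HeLa NF-κB-luc cells (stable, hygromycin-selected) were treated with vehicle (1% DMSO) or compound at 40–0.2 µM final for 8 h at 37 °C, 5% CO2. Adherent cells were trypsinized, resuspended in PBS/50% FBS, fixed overnight in 70% ice-cold ethanol and washed with cold PBS/10% FBS, then analysed for cell cycle by flow cytometry.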

HeLa [2] = test: Cell cycle arrest in TNF-alpha-stimulated human HeLa cells transfected with NFkappaB-Luc assessed as accumulation at diploid G1 phase at 20 uM after 8 hrs by propidium iodide-based flow cytometry; assay type: functional; summary of the method: as §1
HeLa [3] = test: Cell cycle arrest in TNF-alpha-stimulated human HeLa cells transfected with NFkappaB-Luc assessed as accumulation at diploid stage at 1 uM after 8 hrs by propidium iodide-based flow cytometry; assay type: functional
HeLa [4] = test: Effect on cell cycle arrest in TNF-alpha-stimulated human HeLa cells assessed as cell aggregate level at 10 uM after 8 hrs by propidium iodide-based flow cytometry; assay type: functional
HeLa [5] = test: Effect on cell cycle arrest in TNF-alpha-stimulated human HeLa cells assessed as cell debris level at 10 uM after 8 hrs by propidium iodide-based flow cytometry; assay type: functional
HeLa [6] = test: Cell cycle arrest in TNF-alpha-stimulated human HeLa cells transfected with NFkappaB-Luc assessed as accumulation at G2/G1 phase after 8 hrs by propidium iodide-based flow cytometry
HeLa [7] = test: Cell cycle arrest in human HeLa cells transfected with NFkappaB-Luc assessed as accumulation at diploid G2 phase at 20 uM after 8 hrs by propidium iodide-based flow cytometry; assay type: functional; summary of the method: as §1
HeLa [8] = test: Effect on cell cycle arrest in TNF-alpha-stimulated human HeLa cells assessed as cell aggregate level at 0.1 uM after 8 hrs by propidium iodide-based flow cytometry; assay type: functional
HeLa [9] = test: Effect on cell cycle arrest in TNF-alpha-stimulated human HeLa cells assessed as cell debris level at 20 uM after 8 hrs by propidium iodide-based flow cytometry; assay type: functional
Blood [10] = test: Antiinflammatory activity in human whole blood assessed as inhibition of IL-1-beta-induced TNFalpha production preincubated 2 hrs before addition of IL1-beta measured after 18 hrs by ELISA; assay type: functional, tissue-based; settings: Homo sapiens, Blood
Summary of the method: (§2)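 Human blood from donors with white count in the normal range, diluted 1:10 in RPMI-1640 with 10% FBS, penicillin and streptomycin. Aliquots were preincubated with vehicle (0.1% DMSO final) or compound at 10, 3, 1, 0.3 or 0.1 µM final for 2 h at 37 °C, 5% CO2. IL-1β (200 U/mL) was then added for 18 h, and plasma was collected and frozen. Cytokine was measured by ELISA.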

HeLa [11] = test: Cell cycle arrest in human HeLa cells transfected with NFkappaB-Luc assessed as accumulation at diploid stage at 20 uM after 8 hrs by propidium iodide-based flow cytometry; assay type: functional; summary of the method: as §1
HeLa [12] = test: Cell cycle arrest in TNF-alpha-stimulated human HeLa cells transfected with NFkappaB-Luc assessed as accumulation at diploid G1 phase at 0.5 uM after 8 hrs by propidium iodide-based flow cytometry; assay type: functional; summary of the method: as §1
[13] = Inhibition of TNF-alpha-induced NF-kappaB-mediated transcription expressed in human HeLa cells co-transfected with renilla luciferase-TK gene preincubated for 30 mins before TNFalpha challenge measured after 8 hrs by dual-glo luciferase reporter gene assay; assay type: cell-based
Summary of the method: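 HeLa cells were transiently cotransfected (lipofectamine 2000, 5–6 h) with 6×κB pNF-κB-luc and the pRL-TK Renilla control, then grown 24 h. They were pretreated 30 min with 0.312–20 µM (1% DMSO vehicle), then stimulated with 25 ng/mL TNF-α for 8 h at 37 °C. Dual-Glo firefly signal was normalized to Renilla luminescence.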

HeLa [14] = test: Cell cycle arrest in TNF-alpha-stimulated human HeLa cells transfected with NFkappaB-Luc assessed as accumulation at G2/G1 phase at 10 uM after 8 hrs by propidium iodide-based flow cytometry; assay type: functional; summary of the method: as §1
HeLa [15] = test: Effect on cell cycle arrest in TNF-alpha-stimulated human HeLa cells assessed as cell aggregate level at 1 uM after 8 hrs by propidium iodide-based flow cytometry; assay type: functional
HeLa [16] = test: Cell cycle arrest in TNF-alpha-stimulated human HeLa cells transfected with NFkappaB-Luc assessed as accumulation at diploid G1 phase at 0.05 uM after 8 hrs by propidium iodide-based flow cytometry; assay type: functional
HeLa [17] = test: Cell cycle arrest in TNF-alpha-stimulated human HeLa cells transfected with NFkappaB-Luc assessed as accumulation at S phase at 0.5 uM after 8 hrs by propidium iodide-based flow cytometry; assay type: functional; summary of the method: as §1
HeLa [18] = test: Cell cycle arrest in TNF-alpha-stimulated human HeLa cells transfected with NFkappaB-Luc assessed as accumulation at diploid G1 phase at 10 uM after 8 hrs by propidium iodide-based flow cytometry; assay type: functional; summary of the method: as §1
HeLa [19] = test: Cell cycle arrest in TNF-alpha-stimulated human HeLa cells transfected with NFkappaB-Luc assessed as accumulation at diploid stage at 0.5 uM after 8 hrs by propidium iodide-based flow cytometry; assay type: functional; summary of the method: as §1
HeLa [20] = test: Cell cycle arrest in human HeLa cells transfected with NFkappaB-Luc assessed as accumulation at G2/G1 phase at 20 uM after 8 hrs by propidium iodide-based flow cytometry; assay type: functional; summary of the method: as §1
HeLa [21] = test: Cell cycle arrest in TNF-alpha-stimulated human HeLa cells transfected with NFkappaB-Luc assessed as accumulation at diploid G2 phase at 0.1 uM after 8 hrs by propidium iodide-based flow cytometry; assay type: functional
HeLa [22] = test: Effect on cell cycle arrest in TNF-alpha-stimulated human HeLa cells assessed as cell debris level at 5 uM after 8 hrs by propidium iodide-based flow cytometry; assay type: functional
HeLa [23] = test: Cell cycle arrest in TNF-alpha-stimulated human HeLa cells transfected with NFkappaB-Luc assessed as accumulation at diploid G2 phase at 20 uM after 8 hrs by propidium iodide-based flow cytometry; assay type: functional; summary of the method: as §1
[24] = Cytotoxicity against human whole blood lymphocytes assessed as survival cell count in millions at 3 uM by trypan blue staining based hemocytometer
HeLa [25] = test: Cell cycle arrest in TNF-alpha-stimulated human HeLa cells transfected with NFkappaB-Luc assessed as accumulation at S phase at 0.05 uM after 8 hrs by propidium iodide-based flow cytometry; assay type: functional
HeLa [26] = test: Cell cycle arrest in human HeLa cells transfected with NFkappaB-Luc assessed as accumulation at S phase at 20 uM after 8 hrs by propidium iodide-based flow cytometry; assay type: functional; summary of the method: as §1
HeLa [27] = test: Cell cycle arrest in TNF-alpha-stimulated human HeLa cells transfected with NFkappaB-Luc assessed as accumulation at S phase at 10 uM after 8 hrs by propidium iodide-based flow cytometry; assay type: functional; summary of the method: as §1
HeLa [28] = test: Cell cycle arrest in TNF-alpha-stimulated human HeLa cells transfected with NFkappaB-Luc assessed as accumulation at diploid stage at 5 uM after 8 hrs by propidium iodide-based flow cytometry; assay type: functional; summary of the method: as §1
HeLa [29] = test: Effect on cell cycle arrest in TNF-alpha-stimulated human HeLa cells assessed as cell aggregate level at 0.5 uM after 8 hrs by propidium iodide-based flow cytometry; assay type: functional
Blood [30] = test: Antiinflammatory activity in human whole blood assessed as inhibition of IL-1-beta-induced IL6 production after 18 hrs by ELISA; assay type: functional, tissue-based; summary of the method: as §2

pIC50 (Blood [10]): 5.93 | pEC50 [13]: 5.33 | pEC50 (Blood [30]): 5.74
Compound: CCOC(=O)[C@]1(c2ccccc2)N=C(c2ccccc2)N(Cc2ccccc2)[C@@H]1c1ccccc1 (racemic)
Ratio (HeLa [1]): 1.91 | Activity (HeLa [2]): 65.96% | Activity (HeLa [3]): 100% | Activity (HeLa [4]): 0% | Activity (HeLa [5]): 15.28% | Ratio (HeLa [6]): 1.91 | Activity (HeLa [7]): 13.33% | Activity (HeLa [8]): 0% | Activity (HeLa [9]): 14.57% | Activity (HeLa [11]): 100% | Activity (HeLa [12]): 64.08% | Ratio (HeLa [14]): 1.91 | Activity (HeLa [15]): 0% | Activity (HeLa [16]): 64.3% | Activity (HeLa [17]): 22.52% | Activity (HeLa [18]): 68.19% | Activity (HeLa [19]): 100% | Ratio (HeLa [20]): 1.9 | Activity (HeLa [21]): 14.03% | Activity (HeLa [22]): 2.7% | Activity (HeLa [23]): 14.75% | Activity [24]: 1.7 mL⁻¹ | Activity (HeLa [25]): 22.8% | Activity (HeLa [26]): 21.48% | Activity (HeLa [27]): 16.8% | Activity (HeLa [28]): 100% | Activity (HeLa [29]): 0%

— ChEMBL document CHEMBL1140925, “Nuclear factor-kappaB mediated inhibition of cytokine production by imidazoline scaffolds” (J Med Chem, 2009)
